# Reference: ChEMBL document CHEMBL4007509, “Structural Optimizations of Thieno[3,2-b]pyrrole Derivatives for the Development of Metabolically Stable Inhibitors of Chikungunya Virus” (J Med Chem, 2017)
# Active and inactive are the calls of the source. The rule behind the calls is not given here.
# Legend:
# Chikungunya virus [1] = test: Antiviral activity against wild type Chikungunya virus IMT infected in HEK293T cells assessed as reduction in virus infection after 24 hrs by FITC immunofluorescence-based single cell quantification high content screening assay; type: functional; details: HEK-293T
# [2] = Cytotoxicity against HEK293T cells assessed as reduction in cell viability after 24 hrs by CellTiter-Glo luminescent assay; type: cell-based, HEK-293T; details: human
# How it was run: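 HEK 293T cell viability was measured by CellTiter-Glo luminescence after 24 h exposure to serial dilutions. Data were normalized to untreated cells (100%) and reagent background (0%). CC50, the concentration reducing viability by 50%, came from a five-parameter asymmetric fit.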
# Chikungunya virus [3] = test: Antiviral activity against full length Gaussia princeps Gluc-tagged Chikungunya virus IMT infected in HEK293T cells assessed as reduction in virus infection after 24 hrs by Gaussia luciferase reporter gene assay; type: functional, cell-based; details: HEK-293T
# [4] = Selectivity index, ratio of CC50 for HEK293T cells to EC50 for full length Gaussia princeps Gluc-tagged Chikungunya virus IMT; type: toxicity; details: human, read-out: Ratio CC50/EC50
# [5] = Half life in human liver microsomes; type: ADME, microsome
# How it was run: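 Compounds were incubated with human liver microsomes. Half-life = ln(2)/slope, where the slope is ln(% detected) plotted against time, using the mean of at least 3 independent experiments.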
# Liver = test: Intrinsic clearance in human liver microsomes; type: ADME, microsome
# How it was run: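 Intrinsic clearance was measured in human liver microsome incubation and expressed in μL min−1 mg−1 microsomal protein.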
# [6] = Terminal half life in C57BL/6 mouse at 3 mg/kg, iv; type: ADME, organism-based; details: in vivo, read-out: beta t1/2 (converted)
# How it was run: (§1)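 Male C57BL/6 mice received a single 3 mg/kg iv or 10 mg/kg po dose of a solution in 5% DMSO, 70% PEG400 and 25% water. Results are terminal half-life (h), plasma clearance (mL min−1 kg−1), Vss (L/kg), Tmax (h), Cmax (ng/mL) and oral bioavailability. Values are mean ± SD of three mice.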
# [7] = Terminal half life in C57BL/6 mouse at 10 mg/kg, po; type: ADME, organism-based; details: in vivo, read-out: beta t1/2 (converted); how it was run: as §1
# [8] = Plasma clearance in C57BL/6 mouse at 3 mg/kg, iv; type: ADME, organism-based; how it was run: as §1
# [9] = Volume of distribution in steady state in C57BL/6 mouse at 3 mg/kg, iv; type: ADME, organism-based; details: in vivo, read-out: Vdss; how it was run: as §1
# [10] = Tmax in C57BL/6 mouse at 10 mg/kg, po; type: ADME, organism-based; details: in vivo; how it was run: as §1
# [11] = Cmax in C57BL/6 mouse at 10 mg/kg, po; type: ADME, organism-based; design: dose 10 mg/kg, route oral; details: in vivo; how it was run: as §1
# [12] = Oral bioavailability in C57BL/6 mouse at 10 mg/kg; type: ADME, organism-based; details: in vivo; how it was run: as §1
# [13] = Plasma concentration in C57BL/6 mouse at 3 mg/kg, iv administered as single dose measured within 1 hr post dose by HPLC-MS/MS analysis; type: ADME, organism-based
# How it was run: (§2)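 Male C57BL/6 mice received a single 3 mg/kg iv or 10 mg/kg po dose in 5% DMSO/70% PEG400/25% water. Plasma was sampled at set times over 24 h and analysed by HPLC-MS/MS, with a quantification limit of 0.5 ng/mL. Values are mean ± SD of three mice.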
# Chikungunya virus [14] = test: Antiviral activity against Chikungunya virus IMT infected in HEK 293T cells assessed as reduction in viral load measured up to 24 hrs by qRT-PCR analysis; type: functional, cell-based
# [15] = Plasma concentration in C57BL/6 mouse at 10 mg/kg, po administered as single dose measured at 24 hrs by HPLC-MS/MS analysis; type: ADME, organism-based; how it was run: as §2
# Chikungunya virus [16] = test: Antiviral activity against Chikungunya virus IMT infected in HEK 293T cells assessed as reduction in viral load at 5 uM measured up to 24 hrs by qRT-PCR analysis relative to control; type: functional
# Chikungunya virus [17] = test: Antiviral activity against Chikungunya virus IMT infected in HEK 293T cells assessed as reduction in viral load at 10 uM measured up to 24 hrs by qRT-PCR analysis relative to control; type: functional
# Chikungunya virus [18] = test: Antiviral activity against Chikungunya virus IMT infected in HEK 293T cells assessed as reduction in viral load at 25 uM measured up to 24 hrs by qRT-PCR analysis relative to control; type: functional
# [19] = Plasma concentration in C57BL/6 mouse at 10 mg/kg, po administered as single dose measured within 1 hr post dose by HPLC-MS/MS analysis; type: ADME, organism-based; how it was run: as §2
# [20] = Plasma concentration in C57BL/6 mouse at 3 mg/kg, iv administered as single dose measured at 24 hrs by HPLC-MS/MS analysis; type: ADME, organism-based; how it was run: as §2
# Chikungunya virus [21] = test: Antiviral activity against Chikungunya virus IMT infected in HEK 293T cells assessed as reduction in viral load measured up to 24 hrs by qRT-PCR analysis relative to control; type: functional, cell-based
# Chikungunya virus [22] = test: Antiviral activity against full length gluc-tagged Chikungunya virus 2008 Singapore SGP11 infected in HEK293T cells assessed as reduction in virus infection after 24 hrs by gaussia luciferase reporter gene assay; type: functional, cell-based; details: 2008 Singapore SGP11, HEK-293T
# Chikungunya virus [23] = test: Antiviral activity against full length gluc-tagged Chikungunya virus 2013 Caribbean CNR20235 infected in HEK293T cells assessed as reduction in virus infection after 24 hrs by gaussia luciferase reporter gene assay; type: functional, cell-based; details: 2013 Caribbean CNR20235, HEK-293T
# Onyong-nyong virus = test: Antiviral activity against O'nyong-nyong virus Chad infected in HEK293T cells assessed as reduction in virus infection after 24 hrs by FITC-based assay; type: functional, cell-based; details: HEK-293T
# How it was run: (§3)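 This was a pan-alphavirus panel against ONNV and SINV, read by immunofluorescence-based high content screen. Serial dilutions were normalized to untreated infection (100%) and noninfected cells (0%). The EC50, the concentration inhibiting 50% infectivity, came from a five-parameter asymmetric dose-response fit.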
# Sindbis virus = test: Antiviral activity against Sindbis virus infected in HEK293T cells assessed as reduction in virus infection after 24 hrs by FITC-based assay; type: functional, cell-based; details: HEK-293T; how it was run: as §3
# Chikungunya virus [24] = test: Antiviral activity against full length gluc-tagged Chikungunya virus IMT infected in human BJ cells assessed as reduction in virus infection after 24 hrs by gaussia luciferase reporter gene assay; type: functional, cell-based
# [25] = Cytotoxicity against human BJ cells assessed as reduction in cell viability after 24 hrs by CellTiter-Glo luminescent assay; type: cell-based
# How it was run: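 BJ human fibroblast viability was measured by CellTiter-Glo luminescence after 24 h exposure to serial dilutions. Data were normalized to untreated cells (100%) and reagent background (0%). CC50 came from a five-parameter asymmetric fit.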
# [26] = Selectivity index, ratio of CC50 for human BJ cells to EC50 for full length Gaussia princeps Gluc-tagged Chikungunya virus IMT; type: toxicity; details: read-out: Ratio CC50/EC50
# Chikungunya virus [27] = test: (§4) Antiviral activity against wild type Chikungunya virus IMT infected in HEK293T cells administered 2 to 4 hrs prior to infection measured after 24 hrs post infection by FITC immunofluorescence-based single cell quantification high content screening assay; type: functional; details: HEK-293T
# Chikungunya virus [28] = test: Antiviral activity against wild type Chikungunya virus IMT infected in HEK293T cells administered 2 to 12 hrs post infection measured after 24 hrs post infection by FITC immunofluorescence-based single cell quantification high content screening assay; type: functional
# Chikungunya virus [29] = test: Antiviral activity against wild type Chikungunya virus IMT infected in HEK293T cells at 5 uM administered 2 to 12 hrs post infection measured after 24 hrs post infection by alpha virus detection based FITC immunofluorescence-based single cell quantification high content screening assay; type: functional
# Chikungunya virus [30] = test: as §4, with “to infection followed by cels incubation in absence of compound from 0 hrs post infection onwards measured after 24 hrs by measured after” for “to infection measured after”; type: functional; details: HEK-293T
# Chikungunya virus [31] = test: Antiviral activity against wild type Chikungunya virus IMT infected in HEK293T cells at 5 uM administered 2 to 4 hrs prior to infection followed by cels incubation in absence of compound from 0 hrs post infection onwards measured after 24 hrs by measured after 24 hrs post infection by FITC immunofluorescence-based single cell quantification high content screening assay; type: functional
# Chikungunya virus [32] = test: Antiviral activity against wild type Chikungunya virus IMT infected in HEK293T cells administered during virus adsorption stage (0 hrs post infection) measured after 24 hrs post infection by FITC immunofluorescence-based single cell quantification high content screening assay; type: functional
smiles,measurement,setting,value
CCCNC(=O)[C@@H]1C[C@H]2CCC[C@@H](C1)[C@@H]2NC(=O)c1cc2sc(Br)nc2n1Cc1ccc(OC)cc1,EC50,Chikungunya virus [1],12.6 µM
same,CC50 at 24 h,[2],> 100 µM
same,EC50,Chikungunya virus [3],7.23 µM
same,selectivity ratio,[4],> 14
same,half-life,[5],52 min
same,CLH,Liver,26.7 µL/min
same,half-life,[6],65.4 min
same,half-life,[7],83.4 min
same,clearance,[8],5.68 mL/min/kg
same,Vd,[9],0.337 L/kg
same,Tmax,[10],20 min
same,Cmax,[11],6700 ng/mL
same,bioavailability,[12],39.1%
same,concentration at 1 h,[13],17 µM
same,inhibition,Chikungunya virus [14],Dose-dependent effect
same,concentration at 24 h,[15],< 0.5 ng/mL
same,fold change (FC),Chikungunya virus [16],<=5
same,fold change (FC),Chikungunya virus [17],<=5
same,fold change (FC),Chikungunya virus [18],<=5
same,concentration at 1 h,[19],17 µM
same,concentration at 24 h,[20],< 0.5 ng/mL
same,Activity,Chikungunya virus [21],Dose-dependent effect
CCCNC(=O)C1CCN(C(=O)c2cc3sc(-c4ccccc4)cc3n2Cc2ccc(OC)cc2)CC1,EC50,Chikungunya virus [1],4.03 µM
same,CC50 at 24 h,[2],> 100 µM
same,EC50,Chikungunya virus [3],3.3 µM
same,selectivity ratio,[4],> 20
same,half-life,[5],44.2 min
same,CLH,Liver,31.4 µL/min
same,half-life,[6],124 min
same,half-life,[7],142 min
same,clearance,[8],18.6 mL/min/kg
same,Vd,[9],2.45 L/kg
same,Tmax,[10],40 min
same,Cmax,[11],720 ng/mL
same,bioavailability,[12],22%
same,concentration at 1 h,[13],2 µM
same,inhibition,Chikungunya virus [14],Dose-dependent effect
same,concentration at 24 h,[15],< 0.5 ng/mL
same,fold change (FC),Chikungunya virus [16],>50
same,EC50,Chikungunya virus [22],2.26 µM
same,EC50,Chikungunya virus [23],2.18 µM
same,EC50,Onyong-nyong virus,3.24 µM
same,EC50,Sindbis virus,1.65 µM
same,EC50,Chikungunya virus [24],5.07 µM
same,CC50 at 24 h,[25],> 100 µM
same,selectivity ratio,[26],> 20
same,EC50,Chikungunya virus [27],2.5 µM
same,Activity,Chikungunya virus [28],Active
same,Activity,Chikungunya virus [29],inactive
same,EC50,Chikungunya virus [30],14 to 15 µM
same,Activity,Chikungunya virus [31],inactive
same,concentration at 1 h,[19],2 µM
same,concentration at 24 h,[20],< 0.5 ng/mL
same,Activity,Chikungunya virus [21],Dose-dependent effect
same,Activity,Chikungunya virus [32],Active
